From the RNAGym collection of RNA variant scans (doi:10.1126/science.aae0568)
This sample holds only a part of the variants without activity.

B1: tRNA (parent)
chain: GUUCCGUUGGCGUAAUGGUAACGCGUCUCCCUCCUAAGGAGAAGACUGCGGGUUCGAGUCCCGUACGGAACG

Variants of: B1
Assay: yeast fitness relative to wild type (ratio to wild type); higher = fitter; tRNA-Arg(CCU), competitive growth, 37 C, YPD
Outline: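 Variants of the tRNA-Arg(CCU) gene were chemically synthesised with a 3% per-site mutation rate across 69 sites and placed at the native genomic locus in Saccharomyces cerevisiae. Six parallel replicates of the pooled strains were competed in YPD at 37°C for 24 hours, and gene amplicons from the start and end populations were read by 100-nucleotide paired-end sequencing. Darwinian fitness relative to wild type was derived from changes in genotype frequencies. Genotypes required ≥ 100 starting reads, and estimates < 0.5 were set to 0.5.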

| Variant | yeast fitness |
| --- | --- |
| C5U A14G A65U G67A | 0.689 |
| C5U A45U C46G C60A | 0.597 |
| C5U A40U A42C A65U | ≤ 0.5 |
| C5G U54C C55G | ≤ 0.5 |
| C5G U47A G58A | 0.567 |
| C5G U54C G56C G58A | ≤ 0.5 |
| C5U A15C | 0.763 |
| C5U A21U C62U A70C | ≤ 0.5 |
| C5U A37C A43C A45C | ≤ 0.5 |
| C5U A21U A37C C61A A65C | ≤ 0.5 |
| C5U A43U C49U | 0.555 |
| C5U A20C C29U C34A C46A G50A A57U | ≤ 0.5 |
| C5G U53G C60A | ≤ 0.5 |
| C5G U59G C66U | ≤ 0.5 |
| C5U A15G C66U | 0.632 |
| C5U A45G C61G C66U A69U | ≤ 0.5 |
| C5U A37C C60U G67A | 0.558 |
| C5U A14U A21G A65C | ≤ 0.5 |
| C5G U54C | 0.814 |
| C5U A42C A69C | 0.803 |
| C5U A45G A69G | 0.909 |
| C5U A20C A40C C61U G68C | ≤ 0.5 |
| C5U A43C | 0.813 |
| C5U A42G G51C G56A | 0.698 |

| Variant | yeast fitness |
| --- | --- |
| C5U A21U A40U | 0.57 |
| C5U A20U C30G C66U | ≤ 0.5 |
| C5U A15U U54A C55U C66A | ≤ 0.5 |
| C5U A14C G41C | 0.613 |
| C5G U47A | 0.731 |
| C5U A20C A36G | 0.632 |
| C5U A21U C30G G58C | ≤ 0.5 |
| C5U A43G G48A | 0.678 |
| C5U A21G C27U G41A | ≤ 0.5 |
| C5U A43U G50U | 0.657 |
| C5U A20U C61U C62U | ≤ 0.5 |
| C5U A14C G41C A43C | ≤ 0.5 |
| C5U A21U G68A | ≤ 0.5 |
| C5U A21C C31G C66U | 0.528 |
| C5U A14G C24U A40U C55G | ≤ 0.5 |
| C5U A45C C49U G56A | 0.616 |
| C5U A43C C49U G50A | ≤ 0.5 |
| C5U A40U A42G A57C | ≤ 0.5 |
| C5U A14C G63A | ≤ 0.5 |
| C5U A14C A21C C33U G56A | ≤ 0.5 |
| C5U A42U C49G C60A | 0.575 |
| C5U A37G G56C A65C | ≤ 0.5 |
| C5U A14C A45C A65C | 0.561 |
| C5U A20U U26A C49A A57C C62U | ≤ 0.5 |

| Variant | yeast fitness |
| --- | --- |
| C5U A14C A21C U53G A57C | ≤ 0.5 |
| C5U A20C G23C C24U C31U U64C | ≤ 0.5 |
| C5G U64G C66U | 0.593 |
| C5U A20U C30U G63A | ≤ 0.5 |
| C5U A14U G41C | ≤ 0.5 |
| C5U A42U C55U A69C | ≤ 0.5 |
| C5U A20C U53A | 0.544 |
| C5U A14U G17C C33U G52C G63A | ≤ 0.5 |
| C5U A14C C62A | 0.504 |
| C5U A15U G63A A70U | 0.807 |
| C5U A20C A36G G52C | 0.567 |
| C5U A15G A42C C49A | ≤ 0.5 |
| C5U A20C A70U | 0.732 |
| C5U A37U A42U A69U | ≤ 0.5 |
| C5U A14G A65G | 0.69 |
| C5U A40C A42G | 0.558 |
| C5U A15G A20G C27G C33U G63A | ≤ 0.5 |
| C5U A40G C49U C62U A65G | ≤ 0.5 |
| C5U A15U G39A U53A G68C | ≤ 0.5 |
| C5U A37G A40C U47A | ≤ 0.5 |
| C5U A37C C61U | 0.627 |
| C5U A37C C61G | ≤ 0.5 |
| C5U A14G U26C C30U A42C C61G | ≤ 0.5 |
| C5U A45C G56C | 0.572 |

| Variant | yeast fitness |
| --- | --- |
| C5U A15U C30G C33G A40G A43U | ≤ 0.5 |
| C5G U35G A43G C49U G63A A65U | ≤ 0.5 |
| C5U A14C | 0.593 |
| C5U A14G U26C | 0.662 |
| C5U A15U G25A C29U C31U C34U | ≤ 0.5 |
| C5U A43U C66U | 0.68 |
| C5U A21G A42U G58A | 1.02 |
| C5U A45C G63C | ≤ 0.5 |
| C5U A37C G52C | ≤ 0.5 |
| C5U A14U C29U C46G | ≤ 0.5 |
| C5U A37G G56C | 0.533 |
| C5U A14G C33G A40G | ≤ 0.5 |
| C5U A21U U53A A57U C60A G68C | ≤ 0.5 |
| C5U A20C G39C G58A | ≤ 0.5 |
| C5U A20U C30U | ≤ 0.5 |
| C5U A14C C55A | ≤ 0.5 |
| C5U A14U C31G G63A | 0.575 |
| C5U A36U C49G | ≤ 0.5 |
| C5U A42G A45U C60G | ≤ 0.5 |
| C5U A36U A70U | 0.628 |
| C5U A14C A15U G17A U26C A42U A45C | 0.508 |
| C5U A15G C22U A37U A65C | ≤ 0.5 |
| C5U A20C C29A C49G A57G | ≤ 0.5 |
| C5U A20C C34A U64C | ≤ 0.5 |

| Variant | yeast fitness |
| --- | --- |
| C5U A42U | 0.838 |
| C5U A21G A57C | 0.562 |
| C5U A14U C46U G52C A69U | ≤ 0.5 |
| C5U A14U G17C A36U | ≤ 0.5 |
| C5G U53C A65C | ≤ 0.5 |
| C5U A21U U28C C30G A70U | ≤ 0.5 |
| C5U A21G C29U A45U | 0.538 |
| C5U A15C A21G C27U C46U | ≤ 0.5 |
| C5U A14G A21U A36U G48C C55U | 0.627 |
| C5U A20U A45C C60U C61A | ≤ 0.5 |
| C5U A15G C60A A70C | ≤ 0.5 |
| C5U A20C G67A | 1.01 |
| C5U A14C A21C | 0.552 |
| C5U A20G C22G C29A A45U | 0.563 |
| C5U A15G A42G G58C G68A | ≤ 0.5 |
| C5U A21U C31G A37C C66U | 0.51 |
| C5U A14G C24U U28C | ≤ 0.5 |
| C5U A20U G50A U59C | 0.544 |
| C5U A40C A65U | 0.643 |
| C5U A20U A36G | 0.674 |
| C5U A36G C55G | ≤ 0.5 |
| C5U A15G U16A A20G U28A C30A C33A A36U | ≤ 0.5 |
| C5U A20U U28G U32G C34G | ≤ 0.5 |
| C5U A37C G50C | ≤ 0.5 |

| Variant | yeast fitness |
| --- | --- |
| C5U A37G U59G G68C | ≤ 0.5 |
| C5U A14C C29U C46A | ≤ 0.5 |
| C5U A14U U32A U54C C55U | ≤ 0.5 |
| C5G U53C C55A A57G | ≤ 0.5 |
| C5G U53G A65G | ≤ 0.5 |
| C5G U64A | 0.784 |
| C5U A15G C22G G41A A45U U47A C62U A69U | ≤ 0.5 |
| C5U A14C A69C | ≤ 0.5 |
| C5U A37G A43C G63C | ≤ 0.5 |
| C5U A14U C30U G39C | ≤ 0.5 |
| C5U A15U A20C C55A | ≤ 0.5 |
| C5U A14C C61U | 0.562 |
| C5U A14U U16A | ≤ 0.5 |
| C5U A21U C30G C66A | 0.552 |
| C5U A21U C33U G50A | 0.65 |
| C5U A21G C27U G41A G63U | ≤ 0.5 |
| C5U A15U G17C U26C | ≤ 0.5 |
| C5U A20G U35C A37G | ≤ 0.5 |
| C5U A14G A40G | 0.648 |
| C5U A21G G44C A57U C62U | ≤ 0.5 |
| C5G U47A G68A | ≤ 0.5 |
| C5U A21G G39C | 0.515 |
| C5U A20C A21U U53C U64A | ≤ 0.5 |
| C5U A42G G56C | ≤ 0.5 |

| Variant | yeast fitness |
| --- | --- |
| C5U A20U G56C A65G A70U | ≤ 0.5 |
| C5U A15G G58C G68A | 0.51 |
| C5U A20C C27U G39A G56A G58C | ≤ 0.5 |
| C5U A14G C29U A37U | ≤ 0.5 |
| C5U A45C A70G | 0.76 |
| C5U A45C A70U | 0.813 |
| C5G U59G G63A | 0.526 |
| C5U A42C C60G | ≤ 0.5 |
| C5U A45U C46G | ≤ 0.5 |
| C5U A15U G17A C46G G63C C66A | ≤ 0.5 |
| C5U A15G U19A A21U C34U | ≤ 0.5 |
| C5U A15U U16A C29U C55U | ≤ 0.5 |
| C5U A45G C62U | 0.994 |
| C5U A15U C31U A43U C49U | ≤ 0.5 |
| C5U A43U G44A C46A | ≤ 0.5 |
| C5U A21U | 0.766 |
| C5U A21C | 0.897 |
| C5U A14C A70U | ≤ 0.5 |
| C5U A20U C49G A69C | ≤ 0.5 |
| C5U A37U C61U | 0.623 |
| C5U A21C C31U | 0.695 |
| C5U A21U C31U G52A A69G | ≤ 0.5 |
| C5U A14G G67A | 0.642 |
